Arrestin-AP2 inh – inhibitors of human beta-arrestin and AP2 interaction; actives 0.31% (n = 340,000); FITC-arrestin peptide / GST-AP2 beads, flow cytometry; AP2 beta2 appendage carries R879A mutation; inhibition, % at 10 µM;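 active means inhibition above a set limit, near 3 SD of compounds lacking own fluorescence, cut at about 54% in these data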;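 further: plate controls were DMSO wells for no effect and 5 µM unlabelled arrestin peptide for full effect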
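System: GST-AP2 R879A glutathione beads | Also added: FITC-arrestin peptide, 50 nM | Times: 12 min plus 1 h, RT | Signal: Bead flow cytometry, FITC channel | Buffer or medium: PBS with 0.05% Tween 20 and 0.1% BSA | Read-out basis: Percent drop in bead-associated FITC signal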
Dyrk1A ADPGlo – Dyrk1A (rat) kinase inhibition; ADP-Glo luminescence, NFATc1 peptide; AID 504441; actives 0.43% (n = 310,000); Q63470; inhibition, % at 12.5 µM; in the data active means inhibition above about 50%;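 further: plate controls were vehicle with enzyme for no effect and no enzyme for full effect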
GSK3beta inhib – human GSK3beta kinase inhibition | P49841 | GST-GSK3beta kinase, ADP-Glo luminescence, 60 min; stronger effect = lower value | activity score (negative = inhibition), % at 10 µM | actives 0.038% (n = 300,000);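 active means more than half of replicate wells score below -50%, meaning over 50% inhibition versus plate controls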;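 further: 0% = median DMSO wells and -100% = median GW8510 positive control wells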
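Test system: GST-fused GSK3beta enzyme, cell-free | Quantity: 1.6 ng GST-GSK3beta enzyme per well | Reagent: 25 µM ATP with peptide substrate | Schedule: 60 min enzyme reaction, room temperature | Signal: Luminescent ADP-Glo measurement of ADP formed | Read-out basis: Score relative to plate controls | Control set: DMSO and 20 µM GW8510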
GSK3 alpha inh – inhibitors of human GSK-3 alpha kinase; P49840; ADP-Glo luminescence, 60 min; inhibition, % at 10 µM; actives 0.1% (n = 320,000); AID 2650;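 active means more than half of replicates show inhibition above 20%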;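 further: GST-tagged GSK-3 alpha with peptide substrate and 25 µM ATP; 0% = DMSO neutral wells and 100% = GW8510 positive control wells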
Rin1 Abl inh – human Rin1-Abl interaction inhibition. inhibition, % at 7.35 µM. actives 0.4% (n = 360,000). AID 588664. P00519+Q13671. TR-FRET Rin1/Abl binding, biochemical; in the data active means inhibition above about 5%, passing the limit was not always enough
STK33 inh – human STK33 kinase inhibition; inhibition, % at 10 µM; purified STK33, MBP phosphorylation, ADP-Glo luminescence; actives 0.073% (n = 320,000); Q9BYT3;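 active means inhibition at or above 25%, using the most active replicate where run in duplicate; inactive means inhibition below 25%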
Target sequence (Q9BYT3 whole entry, looked up): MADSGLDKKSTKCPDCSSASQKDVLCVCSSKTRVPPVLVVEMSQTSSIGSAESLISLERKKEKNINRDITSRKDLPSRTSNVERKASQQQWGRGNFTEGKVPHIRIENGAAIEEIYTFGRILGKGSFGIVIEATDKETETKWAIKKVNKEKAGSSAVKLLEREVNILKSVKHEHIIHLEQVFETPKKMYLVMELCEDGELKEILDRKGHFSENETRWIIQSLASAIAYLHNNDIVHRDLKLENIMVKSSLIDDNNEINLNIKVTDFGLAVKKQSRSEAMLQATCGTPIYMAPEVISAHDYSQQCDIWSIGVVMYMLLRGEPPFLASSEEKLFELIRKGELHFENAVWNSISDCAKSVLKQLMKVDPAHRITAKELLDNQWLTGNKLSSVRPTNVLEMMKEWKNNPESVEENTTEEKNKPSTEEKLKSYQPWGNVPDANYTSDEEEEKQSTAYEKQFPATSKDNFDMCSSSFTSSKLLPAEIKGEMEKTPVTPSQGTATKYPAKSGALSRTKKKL
Arr AP2 CP1 – inhibitors of human beta-arrestin and AP2 interaction; GST-AP2 beads, FITC arrestin peptide binding, flow cytometry; GST-fused beta2-adaptin appendage, R879A mutant; actives 2% (n = 1,300); inhibition, % at 10 µM; shares compounds with Arrestin-AP2 inh; AID 504908;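 active means inhibition above a set limit, roughly 3 SD of non-fluorescent compound noise, cut at about 38% in these data; inactive means inhibition at or below that limit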;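 further: loss of bead fluorescence from 50 nM FITC arrestin peptide bound to appendage; 0% = negative control wells and 100% = excess unlabelled arrestin peptide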
GST-FITC bead – counter-screen for beta-arrestin AP2 inhibitors: GST-GSH bead binding; shares compounds with Arrestin-AP2 inh; GST-fluorescein binding to GSH beads, fluorescence; inhibition, % at 10 µM; actives 2% (n = 1,300);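 active means inhibition above 50%, about 3 SD of the inhibition seen with non-fluorescent compounds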;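 further: fluorescein maleimide labelled GST captured on 4 micron glutathione beads; higher means more loss of bead fluorescence from quenching or blocked binding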
Numbers without * were called inactive; · = no result given. Shown are actives, neighbours in structure and some others; about 0.99% of the full set was active somewhere.

SMILES	Arrestin-AP2 inh	Dyrk1A ADPGlo	GSK3beta inhib	GSK3 alpha inh	Rin1 Abl inh	STK33 inh	Arr AP2 CP1	GST-FITC bead
CC(=O)N/N=c1\sc2ccccc2n1C	-3	0	-3	-1	3	0	·	·
CCCS(=O)(=O)N1CCCC(C(=O)NCC2CCCO2)C1 (configuration not stated)	80*	-4	1	-1	1	0	3	-3
O=C(NCC(O)c1nc2ccccc2[nH]1)c1cc2ccccc2[nH]1 (configuration not stated)	·	·	·	·	-3	·	·	·
O=C(O)COCC(=O)Nc1ccc2c(c1)ncn2CCc1ccccc1	58*	-5	-21	-1	2	-1	-5	1
CCN(CC)c1ccc(Nc2nc(N3CCOCC3)c3ccccc3n2)cc1	59*	7	0	1	-9	28*	13	11
COc1ccc(S(=O)(=O)N2CCc3cc4c(cc3C2C)OCCCO4)cc1 (configuration not stated)	-13	·	-1	-2	3	-1	·	·
COc1ccc2c(c1)c1ncn(CCN3CCCC3)c(=O)c1n2C	4	37	1	0	-4	2	·	·
CN(c1ccccc1)c1nc(N)c([N+](=O)[O-])c(N2CCOCC2)n1	-20	5	0	4	-4	-1	·	·
CCCC(=O)N1N=C(c2ccccc2)CC1c1cn(C)c2ccccc12 (configuration not stated)	1	3	3	0	4	-2	·	·
C[C@@]12C(=O)OC(=O)[C@]1(C)C1CCC2O1	3	-2	·	-2	0	-2	·	·
O=C(COC(=O)C1CC1)NC(=O)c1ccccc1	-4	-1	·	-4	4	0	·	·
Cc1cc(C(=O)COc2ccc3ccc(=O)oc3c2)c(C)n1Cc1cccs1	94*	-8	2	6	1	1	-9	7
O=C(Nc1ccc2c(c1)OCCO2)c1coc2ccccc2c1=O	89*	14	1	2	1	0	4	-4
Cc1cc(C)n(CCC(=O)N=Nc2c(O)[nH]c3ccccc23)n1	5	-4	0	8	-4	-1	·	·
CC(=O)NCC1CCCN(c2nc3nonc3nc2N(C)Cc2ccccc2)C1 (configuration not stated)	59*	0	1	-3	3	0	-17	-6
CC12CCC(=O)N1C(C(=O)OCC(=O)Nc1ccc(S(N)(=O)=O)cc1)CS2 (configuration not stated)	0	-1	-6	-1	2	-1	-1	-5
N#CCN(CC#N)C(=O)C1c2ccccc2Oc2ccccc21	0	3	-1	-1	-1	-2	·	·
CCN(CC(=O)Nc1c(F)cccc1F)C(=O)CCNS(=O)(=O)c1ccc(C)c(C)c1	58*	-3	-21	0	1	-3	-4	0
Cc1nnc(NC(=O)C(C)Sc2nnc(CNC(=O)c3ccccc3F)n2C)s1 (configuration not stated)	1	6	2	1	1	1	·	·
Cc1ccc(NC(=O)CNC(=O)c2ccco2)cc1	36	0	0	2	5	1	·	·
CCOc1ccccc1CN1CCNC(=O)C1CC(=O)NC1CCCCCCC1 (configuration not stated)	43	-3	-3	0	1	0	·	·
COc1cc(C#N)c(N=C(SCC#N)N2CCOCC2)cc1OC	59*	-3	4	-1	-2	-2	15	1
O=C(Nc1cc2c3c(c1)CC(=O)N3CCC2)c1c(F)cccc1F	5	0	-23	0	0	-1	·	·
O=c1cc(-c2ccc(O)cc2)oc2c1ccc1ccccc12	-10	·	·	-3	1	-2	·	·
CC(C)(C)c1ccccc1OCC(=O)NCc1ccccc1	64*	·	3	-2	-2	2	4	-8
CN(C)c1cc2c(cc1NC(=O)c1ccccc1Cl)n(C)c(=O)n2C	-1	17	-3	0	-2	-2	4	-14

From PubChem
